Bioassay records as filed in PubChem.
TRPC4 act = activators of mouse TRPC4 channel, primary screen, Fluo4 calcium, HEK293 TRPC4beta/mu-opioid cells. Short transient receptor potential channel 4 (Mus musculus), Q9QUQ5. Fluo4 calcium fluorescence; hits give high values. B-score at 10 µM. 310,000 compounds, 0.49% hits. AID 2237, 2010;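 active = B-score above 5 SD of library B-scores, and initial fluorescence ratio not above library mean plus 5 SD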;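 also: positive B-score marks a calcium rise read as TRPC4 activation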
Target sequence (Q9QUQ5 whole entry, looked up): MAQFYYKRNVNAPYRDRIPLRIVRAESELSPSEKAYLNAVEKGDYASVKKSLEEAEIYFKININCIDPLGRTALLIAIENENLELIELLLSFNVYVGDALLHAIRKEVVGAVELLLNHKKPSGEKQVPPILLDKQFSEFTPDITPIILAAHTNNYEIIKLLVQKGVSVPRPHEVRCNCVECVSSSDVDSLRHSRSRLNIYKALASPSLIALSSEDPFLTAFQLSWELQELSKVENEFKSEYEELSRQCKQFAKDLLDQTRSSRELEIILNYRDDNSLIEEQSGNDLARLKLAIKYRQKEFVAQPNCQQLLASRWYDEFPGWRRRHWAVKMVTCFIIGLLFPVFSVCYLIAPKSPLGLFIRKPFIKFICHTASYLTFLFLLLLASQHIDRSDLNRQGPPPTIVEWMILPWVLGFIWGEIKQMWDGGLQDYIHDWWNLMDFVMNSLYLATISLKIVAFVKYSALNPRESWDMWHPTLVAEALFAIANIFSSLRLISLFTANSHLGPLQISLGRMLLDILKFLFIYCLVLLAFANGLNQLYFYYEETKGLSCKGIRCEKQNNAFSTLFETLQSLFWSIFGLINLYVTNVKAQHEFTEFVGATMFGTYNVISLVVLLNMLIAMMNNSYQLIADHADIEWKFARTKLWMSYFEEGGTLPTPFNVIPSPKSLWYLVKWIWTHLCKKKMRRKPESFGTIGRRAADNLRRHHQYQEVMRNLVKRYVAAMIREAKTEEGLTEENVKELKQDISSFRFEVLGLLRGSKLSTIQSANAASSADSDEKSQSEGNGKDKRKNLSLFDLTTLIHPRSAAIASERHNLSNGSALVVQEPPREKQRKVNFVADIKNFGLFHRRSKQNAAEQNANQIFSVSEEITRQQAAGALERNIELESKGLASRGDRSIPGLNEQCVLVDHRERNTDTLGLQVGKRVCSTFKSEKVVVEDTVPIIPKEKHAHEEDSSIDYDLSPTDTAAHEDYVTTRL
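Material: HEK293 stable line with TRPC4beta plus mu-opioid receptor; technique: Fluo4 calcium-sensitive dye fluorescence, kinetic, 1 Hz baseline; timing: Fluo4 dye loading 45 min at room temperature, 110 s recording; controls: assay buffer as low control, maximal DAMGO as high control; read-out: integrated baseline-normalised fluorescence ratio, converted to per-well B score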
TRPC6 act = mouse TRPC6 channel activators, primary screen, cell-based, HEK293, membrane potential dye | Short transient receptor potential channel 6 (Mus musculus), Q61143 | AID 2550, 2010 | 310,000 compounds, 0.13% hits | B-score at 10 µM | HEK293-TRPC6 membrane potential dye fluorescence; hits give high values;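 active = B-score of the integrated fluorescence ratio above library mean plus 3 SD, and starting fluorescence ratio within library mean plus 5 SD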;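 also: higher score means more depolarization so channel activation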
TRPC4 PAM = positive allosteric modulators of TRPC4, primary screen, cell-based, mouse TRPC4beta, HEK293 mu-opioid, Fluo-4 calcium. DAMGO EC20, Fluo-4 Ca2+ flux; hits give high values. B-score at 10 µM. 310,000 compounds, 0.42% hits. AID 2227, 2009;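 active = B-score of calcium response area above 5 SD of library B-scores, with initial fluorescence ratio within 5 SD of library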;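 also: B-score of integrated fluorescence ratio over time as area under calcium response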
TRPC6 inh = mouse TRPC6 channel inhibitors, primary screen, cell-based, HEK293, membrane potential dye | ACh-evoked depolarization; hits give low values | B-score at 10 µM | 310,000 compounds, 1.1% hits;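 active = B-score under library mean minus 3 SD, initial fluorescence not abnormally high, positive integrated signal ratio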;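 also: B-score derived from integrated fluorescence ratio over the kinetic read; more negative B-score means stronger inhibition of depolarization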
TRPC4 inh = inhibitors of mouse TRPC4 channel, primary screen, Fluo4 calcium, HEK293 TRPC4beta/mu-opioid cells. AID 2247, 2010. 300,000 compounds, 0.39% hits. DAMGO-evoked Fluo4 calcium flux; hits give low values. B-score at 10 µM. Short transient receptor potential channel 4 (Mus musculus), Q9QUQ5;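 active = B-score over 3 SD under the library average, no early fluorescence shift, positive overall ratio signal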
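Assay system – HEK293 line stably carrying TRPC4beta and mu-opioid receptor · Doses – single dose · Detection – Fluo4 calcium-dye fluorescence, kinetic read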
TRPC4 sel inh 2 = mouse TRPC4 off-target activity of TRPC6 inhibitors, second screen; shares compounds with TRPC6 inh; HEK293 TRPC4/MOR, membrane potential dye fluorescence; channel activated by saturating DAMGO dose; inhibition, % at 10 µM; 920 compounds, 42% hits; AID 2776;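 active = compounds whose fluorescence signal differed from control wells by over 3 SD, either direction, in both duplicate plates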
TRPC4 spec = mouse TRPC4 modulation by TRPC6 hits, confirmation, selectivity assay for TRPC6 inhibitor project, cell-based, HEK293 TRPC4/mu-opioid, membrane potential dye | 920 compounds, 61% hits | AID 2777, 2010 | membrane potential fluorescence | shares compounds with TRPC6 inh | activity change, negative = inhibition, % at 10 µM;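 active = rise or fall in signal beyond 3 SD of buffer-only wells in both replicate plates, either sign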;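 also: integrated kinetic ratio of fluorescence range over baseline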
HEK293 MPD ctr 2-1 = nonspecific membrane potential effects, parental HEK293, confirmation, counter-screen for TRPC6 inhibitor project, cell-based, second counter screen. signal change vs control, % at 10 µM. 920 compounds, 31% hits. parental HEK293 membrane potential dye fluorescence; maximal acetylcholine challenge after compound addition. shares compounds with TRPC6 inh;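 active = membrane potential signal moving either way by over 3 SD of the maximum-effect control, in both duplicate plates, meaning non-specific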
HEK293 MPD ctr-1 = membrane potential modulation in parental HEK293, confirmation, counter-screen for TRPC6 inhibitor project, cell-based; parental HEK293 membrane potential dye fluorescence; 920 compounds, 60% hits; membrane potential signal change, % at 10 µM; shares compounds with TRPC6 inh;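 active = membrane potential signal shifting up or down by more than 3 SD of buffer-only wells, on both duplicate plates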
HEK293 MPD ctr-2 = parental HEK293 membrane potential modulation, confirmation, counter-screen for TRPC6 modulator project, cell-based; shares compounds with TRPC6 inh; membrane potential dye fluorescence; membrane potential signal change, % at 10 µM; 2,400 compounds, 51% hits;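 active = membrane potential signal moves up or down beyond 5 SD from buffer-only wells, on both duplicate plates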
HEK293 MPD ctr 2-2 = parental HEK293 nonspecific activity of TRPC6 modulators, second screen; shares compounds with TRPC6 inh; membrane potential dye fluorescence; after compound, maximal acetylcholine stimulation; inhibition, % at 10 µM; 2,400 compounds, 14% hits; AID 488926;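 active = membrane potential signal drops by more than 5 SD from the mean control signal, in both duplicate plates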;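 also: plate controls were acetylcholine ECmax control wells for no effect and buffer only wells for full effect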
TRPC4/MOR mod = TRPC4 modulation by TRPC6 hit compounds, confirmation, selectivity assay for TRPC6 modulator project, cell-based, HEK293 TRPC4/mu-opioid, membrane potential dye, mouse; shares compounds with TRPC6 inh; membrane potential fluorescence; percent change from control (negative = decrease, positive = increase), % at 10 µM; 2,400 compounds, 69% hits; AID 488927, 2010;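 active = membrane potential signal moved up or down beyond 5 SD of buffer control wells, in both duplicate plates, actives on both sides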;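 also: plate controls were assay buffer wells for no effect and DAMGO maximal-effect wells for full effect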
TRPC4 ctr inh 2 = second check of whether TRPC6 modulators also affect mouse TRPC4 | shares compounds with TRPC6 inh | HEK293 TRPC4/mu-opioid, membrane potential dye fluorescence; stimulated with maximal-effect DAMGO | inhibition, % at 10 µM | 2,400 compounds, 55% hits | AID 488928;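 active = drop in membrane potential signal beyond 5 SD of the control wells in both duplicate plates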;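 also: TRPC4 counter screen for TRPC6 hits run under conditions tuned for TRPC6 not TRPC4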
TRPC6 inh conf = mouse TRPC6 channel inhibitors, confirmation, HEK293 cells, membrane potential dye, duplicate; shares compounds with TRPC6 inh; ACh-evoked depolarization; inhibition, % at 10 µM; 3,300 compounds, 43% hits; AID 488960, 2010;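 active = fluorescence ratio falls more than 5 SD below the full-stimulation control mean, in both duplicate runs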;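 also: integrated fluorescence ratio of peak minus minimum over baseline after agonist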
TRPC6 act confirm = mouse TRPC6 channel activators, confirmation, HEK293 cells, membrane potential dye, duplicate. activation, % at 10 µM. HEK293-TRPC6 membrane potential dye fluorescence, FDSS. 2,800 compounds, 11% hits. shares compounds with TRPC6 inh;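 active = ratio signal rise beyond 5 SD above unstimulated control wells' mean, seen in both duplicate runs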;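 also: plate controls were buffer EC0 wells for no effect and acetylcholine ECmax response for full effect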
An asterisk follows results filed as active. Shown are actives, neighbours in structure and some others; about 2.3% of the full set was active somewhere.

What do the screens show for `Fc1ccccc1CNCCC(Cc1ccccc1)c1ccc2c(c1)OCO2` (stereo not given)?
TRPC4 act: 70*; TRPC6 act: inactive; TRPC4 PAM: inactive; TRPC6 inh: -6.3*; TRPC4 inh: -8*; HEK293 MPD ctr-2: 119%*; HEK293 MPD ctr 2-2: inactive; TRPC4/MOR mod: 48%*; TRPC4 ctr inh 2: 69%*; TRPC6 inh conf: inactive

How did Cc1cccc(-n2cnc(C(=O)NC3CCCCCC3)c2)n1 do in these assays?
TRPC4 act: inactive; TRPC6 act: inactive; TRPC4 PAM: inactive; TRPC6 inh: -6*; TRPC4 inh: inactive; HEK293 MPD ctr-2: inactive; HEK293 MPD ctr 2-2: inactive; TRPC4/MOR mod: 9.0%*; TRPC4 ctr inh 2: inactive; TRPC6 inh conf: inactive; TRPC6 act confirm: inactive

How did CCSc1nc(C)cc(Oc2ccc(=O)n(C)n2)n1 do in these assays?
TRPC4 act: inactive; TRPC6 act: inactive; TRPC4 PAM: inactive; TRPC6 inh: -8.6*; TRPC4 inh: inactive; TRPC4 sel inh 2: inactive; TRPC4 spec: inactive; HEK293 MPD ctr 2-1: inactive; HEK293 MPD ctr-1: inactive; TRPC6 inh conf: inactive; TRPC6 act confirm: inactive

What do the screens show for `Cc1nc(N)nc(N)c1CCCc1ccc(Cl)c(Cl)c1`?
TRPC4 act: inactive; TRPC6 act: inactive; TRPC4 PAM: inactive; TRPC6 inh: -5.7*; TRPC4 inh: inactive; HEK293 MPD ctr-2: inactive; HEK293 MPD ctr 2-2: inactive; TRPC4/MOR mod: inactive; TRPC4 ctr inh 2: 50%*; TRPC6 inh conf: 40%*; TRPC6 act confirm: inactive

Results for CCOc1ccc(NC(=O)CN(C)C(=O)c2cn3ccccc3n2)cc1OCC ?
TRPC4 act: inactive; TRPC6 act: inactive; TRPC4 PAM: inactive; TRPC6 inh: inactive; TRPC4 inh: inactive

How did CC(C)(C)NCC(O)(c1ccc(Cl)cc1)c1ccc(Cl)cc1 do in these assays?
TRPC4 act: inactive; TRPC6 act: inactive; TRPC4 PAM: inactive; TRPC6 inh: inactive; TRPC4 inh: inactive

Results for Cc1cccc(C)c1NCC(=O)N1CCN(Cc2ccccc2)CC1 ?
TRPC4 act: inactive; TRPC6 act: inactive; TRPC4 PAM: inactive; TRPC6 inh: inactive; TRPC4 inh: inactive

How did COCCNc1oc(/C=C/c2ccccc2)nc1C#N do in these assays?
TRPC4 act: inactive; TRPC6 act: inactive; TRPC4 PAM: inactive; TRPC6 inh: inactive; TRPC4 inh: inactive

Results for O=C(Nc1ccc(S(=O)(=O)N2CCOCC2)cc1)c1ccccc1F ?
TRPC4 act: inactive; TRPC6 act: inactive; TRPC4 PAM: inactive; TRPC6 inh: inactive; TRPC4 inh: inactive

What do the screens show for `Cc1ccc(N=Nc2c(=O)[nH]n3c(C)cc(C)nc23)cc1`?
TRPC4 act: inactive; TRPC6 act: inactive; TRPC4 PAM: 14*; TRPC6 inh: -6.1*; TRPC4 inh: inactive; HEK293 MPD ctr-2: -134%*; HEK293 MPD ctr 2-2: inactive; TRPC4/MOR mod: -14%*; TRPC4 ctr inh 2: inactive; TRPC6 inh conf: 41%*; TRPC6 act confirm: inactive

How did CCc1ccccc1NS(=O)(=O)c1ccc2[nH]cc(C(=O)NCc3ccco3)c(=O)c2c1 do in these assays?
TRPC4 act: inactive; TRPC6 act: inactive; TRPC4 PAM: inactive; TRPC6 inh: -5*; TRPC4 inh: inactive; HEK293 MPD ctr-2: inactive; HEK293 MPD ctr 2-2: inactive; TRPC4/MOR mod: inactive; TRPC4 ctr inh 2: inactive; TRPC6 inh conf: inactive; TRPC6 act confirm: inactive

What do the screens show for `COc1ccccc1CCN1CCCC(CN(C)C(=O)c2ccoc2)C1` (stereo not given)?
TRPC4 act: inactive; TRPC6 act: inactive; TRPC4 PAM: inactive; TRPC6 inh: inactive; TRPC4 inh: inactive

Results for CCCCOc1ccc(Br)cc1CSC(=N)N ?
TRPC4 act: inactive; TRPC6 act: inactive; TRPC4 PAM: inactive; TRPC6 inh: -6.9*; TRPC4 inh: inactive; TRPC4 sel inh 2: 18%*; TRPC4 spec: 4.3%*; HEK293 MPD ctr 2-1: inactive; HEK293 MPD ctr-1: 6.7%*; TRPC6 inh conf: 76%*; TRPC6 act confirm: inactive
